Assay results reported in ChEMBL document CHEMBL1649256, “Comparison of assessment of oxygen consumption, Etest, and CLSI M38-A2 broth microdilution methods for evaluation of the susceptibility of Aspergillus fumigatus to posaconazole” (2009).
≈ marks a conversion by molar mass, not a printed value.

How the values were obtained:
Format in all cases: functional
[1] = tested on: Aspergillus fumigatus; assay: Antimicrobial activity against Aspergillus fumigatus isolate 13 by oxygen consumption method
In short: (§1)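 Conidial suspension in RPMI 1640 broth with posaconazole at 0.25 and 2 μg/ml. Tubes agitated 12 h at 37°C in a biological oxygen monitor. Available oxygen was monitored continuously, and the MIC was assigned from the oxygen quantification.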

[2] = tested on: Aspergillus fumigatus; assay: Antimicrobial activity against Aspergillus fumigatus isolate 38 after 24 hrs by Etest; settings: isolate 38, 24 h
In short: (§2)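 Posaconazole Etest strips on RPMI 1640 agar with 2% glucose, pH 7.0, run per the strip maker's instructions. Incubated at 35°C. MIC read at 24 h and at 48 h, matching the time in each line.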

[3] = tested on: Aspergillus fumigatus; assay: Antimicrobial activity against Aspergillus fumigatus isolate 28 by oxygen consumption method
In short: (§3)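 Conidial suspension in RPMI 1640 broth, 1.5 ml, with two drug concentrations (0.25 and 2 μg/ml). Tubes agitated 12 h at 37°C in a biological oxygen monitor. Available oxygen monitored continuously and quantified to assign the MIC.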

[4] = tested on: Aspergillus fumigatus; assay: Antimicrobial activity against Aspergillus fumigatus isolate 50 after 48 hrs by Etest; settings: isolate 50, 48 h
[5] = tested on: Aspergillus fumigatus; assay: Antimicrobial activity against Aspergillus fumigatus isolate 18 by oxygen consumption method; in short: as §1
[6] = tested on: Aspergillus fumigatus; assay: Antimicrobial activity against Aspergillus fumigatus isolate 46 after 48 hrs by Etest; settings: isolate 46, 48 h
[7] = tested on: Aspergillus fumigatus; assay: Antimicrobial activity against Aspergillus fumigatus isolate 49 after 48 hrs by Etest; settings: isolate 49, 48 h
[8] = tested on: Aspergillus fumigatus; assay: Antimicrobial activity against Aspergillus fumigatus isolate 28 after 24 hrs by Etest; settings: isolate 28, 24 h
In short: (§4)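 Etest strips on RPMI 1640 agar with 2% glucose, pH 7.0, run per manufacturer's instructions. Incubated at 35°C; MIC read at 24 h.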

[9] = tested on: Aspergillus fumigatus; assay: Antimicrobial activity against Aspergillus fumigatus isolate 4 after 24 hrs by Etest; settings: isolate 4, 24 h; in short: as §2
[10] = tested on: Aspergillus fumigatus; assay: Antimicrobial activity against Aspergillus fumigatus isolate 49 by oxygen consumption method
[11] = tested on: Aspergillus fumigatus; assay: Antimicrobial activity against Aspergillus fumigatus isolate 24 after 48 hrs by Etest; settings: isolate 24, 48 h
In short: (§5)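 Etest strips on RPMI 1640 agar with 2% glucose, pH 7.0, run per manufacturer's instructions. Incubated at 35°C; MIC read at 48 h.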

[12] = tested on: Aspergillus fumigatus; assay: Antimicrobial activity against Aspergillus fumigatus isolate 19 after 48 hrs by Etest; settings: isolate 19, 48 h
In short: (§6)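 Posaconazole Etest strips placed on RPMI 1640 agar with 2% glucose, pH 7.0, and run per the strip maker's instructions. Incubation at 35°C, with the MIC read at 24 h and at 48 h.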

[13] = tested on: Aspergillus fumigatus; assay: Antimicrobial activity against Aspergillus fumigatus isolate 9 after 24 hrs by Etest; settings: isolate 9, 24 h
[14] = tested on: Aspergillus fumigatus; assay: Antimicrobial activity against Aspergillus fumigatus isolate 47 by oxygen consumption method
[15] = tested on: Aspergillus fumigatus; assay: Antimicrobial activity against Aspergillus fumigatus isolate 24 by CLSI M38-A2 broth microdilution method
In short: (§7)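 Reference broth microdilution per CLSI M38-A2. MIC read as absence of visible growth at 48 h. C. parapsilosis ATCC 22019 and C. krusei ATCC 6258 QC strains run in each test session.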

[16] = tested on: Aspergillus fumigatus; assay: Antimicrobial activity against Aspergillus fumigatus isolate 6 by CLSI M38-A2 broth microdilution method
[17] = tested on: Aspergillus fumigatus; assay: Antimicrobial activity against Aspergillus fumigatus isolate 50 after 24 hrs by Etest; settings: isolate 50, 24 h
[18] = tested on: Aspergillus fumigatus; assay: Antimicrobial activity against Aspergillus fumigatus isolate 25 after 24 hrs by Etest; settings: isolate 25, 24 h; in short: as §4
[19] = tested on: Aspergillus fumigatus; assay: Antimicrobial activity against Aspergillus fumigatus isolate 33 by oxygen consumption method
In short: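 Conidial suspension in RPMI 1640 broth, tested at two posaconazole levels (0.25 and 2 μg/ml). Agitated for 12 h at 37°C in a biological oxygen monitor. MIC derived from continuous monitoring and quantification of the available oxygen.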

[20] = tested on: Aspergillus fumigatus; assay: Antimicrobial activity against Aspergillus fumigatus isolate 34 by CLSI M38-A2 broth microdilution method
In short: (§8)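 CLSI M38-A2 broth microdilution with posaconazole. MIC taken as the lowest concentration with no visible growth at 48 h. C. parapsilosis ATCC 22019 and C. krusei ATCC 6258 were included as QC strains in every run.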

[21] = tested on: Aspergillus fumigatus; assay: Antimicrobial activity against Aspergillus fumigatus isolate 33 after 24 hrs by Etest; settings: isolate 33, 24 h; in short: as §2
[22] = tested on: Aspergillus fumigatus; assay: Antimicrobial activity against Aspergillus fumigatus isolate 16 after 48 hrs by Etest; settings: isolate 16, 48 h; in short: as §6
[23] = tested on: Aspergillus fumigatus; assay: Antimicrobial activity against Aspergillus fumigatus isolate 23 by CLSI M38-A2 broth microdilution method; in short: as §7
[24] = tested on: Aspergillus fumigatus; assay: Antimicrobial activity against Aspergillus fumigatus isolate 48 by CLSI M38-A2 broth microdilution method
[25] = tested on: Aspergillus fumigatus; assay: Antimicrobial activity against Aspergillus fumigatus isolate 5 by oxygen consumption method
[26] = tested on: Aspergillus fumigatus; assay: Antimicrobial activity against Aspergillus fumigatus isolate 35 by CLSI M38-A2 broth microdilution method; in short: as §8
[27] = tested on: Aspergillus fumigatus; assay: Antimicrobial activity against Aspergillus fumigatus isolate 21 after 24 hrs by Etest; settings: isolate 21, 24 h; in short: as §4
[28] = tested on: Aspergillus fumigatus; assay: Antimicrobial activity against Aspergillus fumigatus isolate 31 after 24 hrs by Etest; settings: isolate 31, 24 h; in short: as §4
[29] = tested on: Aspergillus fumigatus; assay: Antimicrobial activity against Aspergillus fumigatus isolate 43 by CLSI M38-A2 broth microdilution method
[30] = tested on: Aspergillus fumigatus; assay: Antimicrobial activity against Aspergillus fumigatus isolate 11 by CLSI M38-A2 broth microdilution method
In short: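 Posaconazole broth microdilution follows CLSI M38-A2. The MIC is the lowest concentration with no visible growth at 48 h. Candida parapsilosis ATCC 22019 and Candida krusei ATCC 6258 were included as QC strains in every run.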

[31] = tested on: Aspergillus fumigatus; assay: Antimicrobial activity against Aspergillus fumigatus isolate 31 by oxygen consumption method; in short: as §3
[32] = tested on: Aspergillus fumigatus; assay: Antimicrobial activity against Aspergillus fumigatus isolate 11 after 24 hrs by Etest; settings: isolate 11, 24 h; in short: as §6
[33] = tested on: Aspergillus fumigatus; assay: Antimicrobial activity against Aspergillus fumigatus isolate 10 after 24 hrs by Etest; settings: isolate 10, 24 h; in short: as §6
[34] = tested on: Aspergillus fumigatus; assay: Antimicrobial activity against Aspergillus fumigatus isolate 44 by CLSI M38-A2 broth microdilution method
[35] = tested on: Aspergillus fumigatus; assay: Antimicrobial activity against Aspergillus fumigatus isolate 7 by CLSI M38-A2 broth microdilution method
[36] = tested on: Aspergillus fumigatus; assay: Antimicrobial activity against Aspergillus fumigatus isolate 38 after 48 hrs by Etest; settings: isolate 38, 48 h; in short: as §2
[37] = tested on: Aspergillus fumigatus; assay: Antimicrobial activity against Aspergillus fumigatus isolate 45 after 24 hrs by Etest; settings: isolate 45, 24 h
[38] = tested on: Aspergillus fumigatus; assay: Antimicrobial activity against Aspergillus fumigatus isolate 5 by CLSI M38-A2 broth microdilution method
[39] = tested on: Aspergillus fumigatus; assay: Antimicrobial activity against Aspergillus fumigatus isolate 33 by CLSI M38-A2 broth microdilution method; in short: as §8
[40] = tested on: Aspergillus fumigatus; assay: Antimicrobial activity against Aspergillus fumigatus isolate 32 by CLSI M38-A2 broth microdilution method; in short: as §8
[41] = tested on: Aspergillus fumigatus; assay: Antimicrobial activity against Aspergillus fumigatus isolate 26 after 24 hrs by Etest; settings: isolate 26, 24 h; in short: as §4
[42] = tested on: Aspergillus fumigatus; assay: Antimicrobial activity against Aspergillus fumigatus isolate 23 by oxygen consumption method; in short: as §3
[43] = tested on: Aspergillus fumigatus; assay: Antimicrobial activity against Aspergillus fumigatus isolate 16 after 24 hrs by Etest; settings: isolate 16, 24 h; in short: as §6
[44] = tested on: Aspergillus fumigatus; assay: Antimicrobial activity against Aspergillus fumigatus isolate 3 after 48 hrs by Etest; settings: isolate 3, 48 h; in short: as §5

Structure (SMILES): CC[C@@H]([C@H](C)O)n1ncn(-c2ccc(N3CCN(c4ccc(OC[C@@H]5CO[C@@](Cn6cncn6)(c6ccc(F)cc6F)C5)cc4)CC3)cc2)c1=O [POSACONAZOLE]
- MIC [1]: ≥ 0.5 µg/mL
- MIC [2]: 0.06 µg/mL (≈ 0.0856 µM)
- MIC [3]: ≤ 0.25 µg/mL
- MIC [4]: 0.25 µg/mL (≈ 0.357 µM)
- MIC [5]: ≤ 0.25 µg/mL
- MIC [6]: 0.125 µg/mL (≈ 0.178 µM)
- MIC [7]: 0.5 µg/mL (≈ 0.713 µM)
- MIC [8]: 0.25 µg/mL (≈ 0.357 µM)
- MIC [9]: 0.125 µg/mL (≈ 0.178 µM)
- MIC [10]: ≥ 0.5 µg/mL
- MIC [11]: 0.125 µg/mL (≈ 0.178 µM)
- MIC [12]: 0.25 µg/mL (≈ 0.357 µM)
- MIC [13]: 0.25 µg/mL (≈ 0.357 µM)
- MIC [14]: ≤ 0.25 µg/mL
- MIC [15]: 0.125 µg/mL (≈ 0.178 µM)
- MIC [16]: 0.125 µg/mL (≈ 0.178 µM)
- MIC [17]: 0.25 µg/mL (≈ 0.357 µM)
- MIC [18]: 0.25 µg/mL (≈ 0.357 µM)
- MIC [19]: ≥ 0.5 µg/mL
- MIC [20]: 0.125 µg/mL (≈ 0.178 µM)
- MIC [21]: 0.25 µg/mL (≈ 0.357 µM)
- MIC [22]: 0.25 µg/mL (≈ 0.357 µM)
- MIC [23]: 0.125 µg/mL (≈ 0.178 µM)
- MIC [24]: 0.125 µg/mL (≈ 0.178 µM)
- MIC [25]: ≥ 0.5 µg/mL
- MIC [26]: 0.125 µg/mL (≈ 0.178 µM)
- MIC [27]: 0.25 µg/mL (≈ 0.357 µM)
- MIC [28]: 0.06 µg/mL (≈ 0.0856 µM)
- MIC [29]: 0.125 µg/mL (≈ 0.178 µM)
- MIC [30]: 0.25 µg/mL (≈ 0.357 µM)
- MIC [31]: ≤ 0.25 µg/mL
- MIC [32]: 0.125 µg/mL (≈ 0.178 µM)
- MIC [33]: 0.125 µg/mL (≈ 0.178 µM)
- MIC [34]: 0.06 µg/mL (≈ 0.0856 µM)
- MIC [35]: 0.25 µg/mL (≈ 0.357 µM)
- MIC [36]: 0.125 µg/mL (≈ 0.178 µM)
- MIC [37]: 0.125 µg/mL (≈ 0.178 µM)
- MIC [38]: 1 µg/mL (≈ 1.43 µM)
- MIC [39]: 0.125 µg/mL (≈ 0.178 µM)
- MIC [40]: 0.125 µg/mL (≈ 0.178 µM)
- MIC [41]: 0.25 µg/mL (≈ 0.357 µM)
- MIC [42]: ≤ 0.25 µg/mL
- MIC [43]: 0.125 µg/mL (≈ 0.178 µM)
- MIC [44]: 2 µg/mL (≈ 2.85 µM)
